In ChEMBL document CHEMBL1126899, “Nonpeptide angiotensin II antagonists derived from 1H-pyrazole-5-carboxylates and 4-aryl-1H-imidazole-5-carboxylates” (J Med Chem, 1993):
pIC50: −log10 of the molar value.

Columns and labels:
[1] = target: T1, Type-1 angiotensin II receptor (Oryctolagus cuniculus, UniProt P34976); test: Evaluation of Angiotensin II antagonistic activity by displacement of [125I]-Sar Ile-AII at the rabbit aorta Angiotensin II receptor, type 1; format: tissue-based
T1 sequence (P34976 whole entry): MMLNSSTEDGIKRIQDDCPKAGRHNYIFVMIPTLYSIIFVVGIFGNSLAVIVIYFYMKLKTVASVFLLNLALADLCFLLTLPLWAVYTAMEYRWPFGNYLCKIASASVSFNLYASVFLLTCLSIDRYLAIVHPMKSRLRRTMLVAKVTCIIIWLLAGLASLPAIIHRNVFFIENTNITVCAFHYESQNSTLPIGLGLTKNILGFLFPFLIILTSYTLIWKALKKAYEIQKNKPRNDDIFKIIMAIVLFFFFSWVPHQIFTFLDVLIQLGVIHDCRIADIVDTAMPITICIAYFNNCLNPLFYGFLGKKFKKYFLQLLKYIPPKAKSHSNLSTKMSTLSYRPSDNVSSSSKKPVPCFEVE
Method in brief: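 Rabbit aorta membranes, run without BSA. Competition against [¹²⁵I]Sar¹Ile⁸-AII, in duplicate tubes. Some values are means of two or more separate assays. Standard error is estimated at <30% of the mean.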

Rattus norvegicus [2] = test: Peak percent inhibition of Angiotensin II pressor response in conscious, normotensive rats at 0.3 mg/kg iv; format: functional
Method in brief: (§1)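 Male Sprague-Dawley rats (300–400 g), conscious, catheterized for iv dosing and for arterial pressure and heart rate. Compound given iv or po; PEG 400 vehicle in some oral cases. AII 0.1 μg/kg iv boluses at set intervals afterward. % inhibition of the MAP rise was calculated at each time point, and the peak was taken. Averaged from at least two rats unless noted.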

Rattus norvegicus [3] = test: Peak percent inhibition of Angiotensin II pressor response in conscious, normotensive rats at 0.3 mg/kg po; format: functional; method in brief: as §1
Rattus norvegicus [4] = test: Time to produce onset of action for inhibition of Angiotensin II pressor response in conscious, normotensive rats at 0.3 mg/kg po; format: functional
Method in brief: (§2)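 Conscious male Sprague-Dawley rats (300–400 g), instrumented for iv dosing and arterial pressure. A single iv or po bolus of compound (PEG 400 for some oral doses), then repeated AII challenges at 0.1 μg/kg iv. […] Averaged from at least two rats unless noted.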

Rattus norvegicus [5] = test: Peak percent inhibition of Angiotensin II pressor response in conscious, normotensive rats at 1 mg/kg po; format: functional; method in brief: as §1
Rattus norvegicus [6] = test: Time to produce onset of action for inhibition of Angiotensin II pressor response in conscious, normotensive rats at 0.3 mg/kg iv; format: functional; method in brief: as §2
Rattus norvegicus [7] = test: Peak percent inhibition of Angiotensin II pressor response in conscious, normotensive rats at 1 mg/kg iv; format: functional; method in brief: as §1
Rattus norvegicus [8] = test: Time to produce onset of action for inhibition of Angiotensin II pressor response in conscious, normotensive rats at 1 mg/kg po; format: functional; method in brief: as §2
Rattus norvegicus [9] = test: Time to produce onset of action for inhibition of Angiotensin II pressor response in conscious, normotensive rats at 1 mg/kg iv; format: functional; method in brief: as §2
Rattus norvegicus [10] = test: Peak percent inhibition of Angiotensin II pressor response in conscious, normotensive rats at 0.1 mg/kg iv; format: functional; method in brief: as §1
Rattus norvegicus [11] = test: Time to produce onset of action for inhibition of Angiotensin II pressor response in conscious, normotensive rats at 0.1 mg/kg iv; format: functional; method in brief: as §2
Rattus norvegicus [12] = test: Time to produce onset of action for inhibition of pressor response in conscious, normotensive rats at 0.3 mg/kg po (no. of animals treated); format: functional; method in brief: as §2
Rattus norvegicus [13] = test: Time to produce onset of action for inhibition of pressor response in conscious, normotensive rats at 0.1 mg/kg iv (no. of animals treated); format: functional; method in brief: as §2
Rattus norvegicus [14] = test: Peak percent inhibition of Angiotensin II pressor response in conscious, normotensive rats at 0.3 mg/kg po(no. of animals treated); format: functional; method in brief: as §1
Rattus norvegicus [15] = test: Peak percent inhibition of Angiotensin II pressor response in conscious, normotensive rats at 0.1 mg/kg iv (no. of animals treated); format: functional; method in brief: as §1
Rattus norvegicus [16] = test: Peak percent inhibition of Angiotensin II pressor response in conscious, normotensive rats at 1 mg/kg iv (no. of animals treated); format: functional; method in brief: as §1
Rattus norvegicus [17] = test: Time to produce onset of action for inhibition of pressor response in conscious, normotensive rats at 1 mg/kg iv (no. of animals treated); format: functional; method in brief: as §2

Compound | pIC50 [1] | also measured
CCCc1nn(-c2ccccc2C(F)(F)F)c(C(=O)O)c1Cc1ccc(-c2ccccc2-c2nn[nH]n2)cc1 | 9.17 | inhibition in vivo at 0.3 mg/kg (Rattus norvegicus [2]): 77%; inhibition in vivo at 0.3 mg/kg (Rattus norvegicus [3]): 57%; Duration (Rattus norvegicus [4]): >3.5 h; inhibition in vivo at 1 mg/kg (Rattus norvegicus [5]): 71%; Duration (Rattus norvegicus [6]): ~4 h; inhibition in vivo at 1 mg/kg (Rattus norvegicus [7]): 100%; Duration (Rattus norvegicus [8]): >3.5 h; Duration (Rattus norvegicus [9]): >6 h
CCCCc1nn(-c2ccccc2C(F)(F)F)c(C(=O)O)c1Cc1ccc(-c2ccccc2-c2nn[nH]n2)cc1 | 9.62 | inhibition in vivo at 0.1 mg/kg (Rattus norvegicus [10]): 57%; Duration (Rattus norvegicus [11]): 3.5 h; inhibition in vivo at 1 mg/kg (Rattus norvegicus [7]): 100%; Duration (Rattus norvegicus [9]): 5.3 h
CCCCc1nn(-c2c(Cl)cc(Cl)cc2Cl)c(C(=O)OCC)c1Cc1ccc(-c2ccccc2-c2nn[nH]n2)cc1 | 7.43 | –
CCCCc1nn(CC)c(C(=O)O)c1Cc1ccc(-c2ccccc2-c2nn[nH]n2)cc1 | 8.57 | –
CCCCc1nn(-c2ccccc2C(F)(F)F)c(C(=O)OCC)c1Cc1ccc(-c2ccccc2-c2nnn[nH]2)cc1 | 7.68 | –
CCCCc1nn(-c2cccc(Cl)c2)c(C(=O)O)c1Cc1ccc(-c2ccccc2-c2nn[nH]n2)cc1 | 8.64 | –
CCCCc1nc(-c2ccccc2Cl)c(C(=O)O)n1Cc1ccc(-c2ccccc2-c2nn[nH]n2)cc1 | 9.26 | Duration (Rattus norvegicus [12]): 0.4 h; Duration (Rattus norvegicus [13]): >6 h; inhibition in vivo at 0.3 mg/kg (Rattus norvegicus [14]): 50%; inhibition in vivo at 0.1 mg/kg (Rattus norvegicus [15]): 88%
CCCCc1nn(Cc2ccccc2)c(C(=O)OCC)c1Cc1ccc(-c2ccccc2-c2nnn[nH]2)cc1 | < 7.00 | –
CCCCc1nn(-c2ccccn2)c(C(=O)O)c1Cc1ccc(-c2ccccc2-c2nn[nH]n2)cc1 | 8.77 | –
CCCCc1nn(-c2ccc(Cl)cc2Cl)c(C(=O)O)c1Cc1ccc(-c2ccccc2-c2nn[nH]n2)cc1 | 9.22 | –
CCCCc1nn(-c2ccccc2)c(C(=O)OCC)c1Cc1ccc(-c2ccccc2-c2nnn[nH]2)cc1 | 7.09 | –
CCCCc1nn(-c2ccccc2[N+](=O)[O-])c(C(=O)OCC)c1Cc1ccc(-c2ccccc2-c2nnn[nH]2)cc1 | 8.02 | –
CCCCc1n[nH]c(C(=O)O)c1Cc1ccc(-c2ccccc2-c2nn[nH]n2)cc1 | 8.70 | inhibition in vivo at 1 mg/kg (Rattus norvegicus [16]): 94%; Duration (Rattus norvegicus [17]): >6 h
CCCCc1nn(-c2ccccc2C)c(C(=O)O)c1Cc1ccc(-c2ccccc2-c2nn[nH]n2)cc1 | 9.34 | –
CCCCc1nn(-c2ccc(OC)cc2)c(C(=O)OCC)c1Cc1ccc(-c2ccccc2-c2nnn[nH]2)cc1 | 7.70 | –
CCCc1nn(-c2c(Cl)cccc2Cl)c(C(=O)O)c1Cc1ccc(-c2ccccc2-c2nn[nH]n2)cc1 | 9.16 | inhibition in vivo at 0.3 mg/kg (Rattus norvegicus [3]): 56%; Duration (Rattus norvegicus [4]): >3 h; inhibition in vivo at 1 mg/kg (Rattus norvegicus [5]): 87%; inhibition in vivo at 0.1 mg/kg (Rattus norvegicus [10]): 60%; Duration (Rattus norvegicus [11]): 5.4 h; inhibition in vivo at 1 mg/kg (Rattus norvegicus [7]): 100%; Duration (Rattus norvegicus [8]): >23 h; Duration (Rattus norvegicus [9]): >6 h
CCCCc1nc(-c2ccccc2)c(C(=O)OCC)n1Cc1ccc(-c2ccccc2-c2nn[nH]n2)cc1 | 7.39 | –
CCCCc1nn(CC(F)(F)F)c(C(=O)OCC)c1Cc1ccc(-c2ccccc2-c2nn[nH]n2)cc1 | 7.52 | –
CCCc1nn(CC(F)(F)F)c(C(=O)OCC)c1Cc1ccc(-c2ccccc2-c2nnn[nH]2)cc1 | 7.12 | –
CCCc1nc(C(F)(F)C(F)(F)F)c(C(=O)O)n1Cc1ccc(-c2ccccc2-c2nnn[nH]2)cc1 | 8.96 | –
CCCCc1nn(Cc2ccccc2)c(C(=O)O)c1Cc1ccc(-c2ccccc2-c2nn[nH]n2)cc1 | 9.70 | Duration (Rattus norvegicus [4]): >3 h; inhibition in vivo at 1 mg/kg (Rattus norvegicus [5]): 100%; inhibition in vivo at 0.1 mg/kg (Rattus norvegicus [10]): 68%; Duration (Rattus norvegicus [11]): >5 h; inhibition in vivo at 0.3 mg/kg (Rattus norvegicus [14]): 75%; Duration (Rattus norvegicus [8]): >24 h
CCCCc1nn(-c2ccccn2)c(C(=O)OCC)c1Cc1ccc(-c2ccccc2-c2nnn[nH]2)cc1 | 7.74 | –

More lines, in order of rising pIC50 [1], values ahead:

pIC50 [1] | Compound | also measured
6.80 | CCCc1[nH]nc(C(=O)OCC)c1Cc1ccc(-c2ccccc2-c2nnn[nH]2)cc1 | –
6.89 | CCCCc1n[nH]c(C(=O)OCC)c1Cc1ccc(-c2ccccc2-c2nn[nH]n2)cc1 | inhibition in vivo at 1 mg/kg (Rattus norvegicus [7]): 80%; Duration (Rattus norvegicus [9]): >5 h
6.98 | CCCCc1nn(-c2cc(Cl)ccc2Cl)c(C(=O)OCC)c1Cc1ccc(-c2ccccc2-c2nn[nH]n2)cc1 | –
7.00 | CCCCc1nn(-c2ccc(Cl)cc2)c(C(=O)OCC)c1Cc1ccc(-c2ccccc2-c2nn[nH]n2)cc1 | –
7.05 | CCCCc1nn(-c2cccc(Cl)c2Cl)c(C(=O)OCC)c1Cc1ccc(-c2ccccc2-c2nnn[nH]2)cc1 | –
7.12 | CCOC(=O)c1c(Cc2ccc(-c3ccccc3-c3nnn[nH]3)cc2)c(CC2CC2)nn1-c1c(Cl)cccc1Cl | –
7.25 | CCCc1nn(-c2ccccc2C(F)(F)F)c(C(=O)OCC)c1Cc1ccc(-c2ccccc2-c2nnn[nH]2)cc1 | –
7.26 | CCCCc1nn(-c2cccc(Cl)c2)c(C(=O)OCC)c1Cc1ccc(-c2ccccc2-c2nn[nH]n2)cc1 | –
7.64 | CCCCc1nn(-c2ccccc2-c2ccccc2)c(C(=O)OCC)c1Cc1ccc(-c2ccccc2-c2nn[nH]n2)cc1 | –
7.66 | CCCc1nn(Cc2ccccc2)c(C(=O)OCC)c1Cc1ccc(-c2ccccc2-c2nn[nH]n2)cc1 | –
7.70 | CCCc1nn(-c2c(Cl)cccc2Cl)c(C(=O)OCC)c1Cc1ccc(-c2ccccc2-c2nn[nH]n2)cc1 | –
7.89 | CCCCc1nn(-c2ccccc2C)c(C(=O)OCC)c1Cc1ccc(-c2ccccc2-c2nn[nH]n2)cc1 | –
7.89 | CCCCc1nn(-c2ccccc2Cl)c(C(=O)OCC)c1Cc1ccc(-c2ccccc2-c2nn[nH]n2)cc1 | inhibition in vivo at 1 mg/kg (Rattus norvegicus [5]): 50%; inhibition in vivo at 1 mg/kg (Rattus norvegicus [7]): 43%; Duration (Rattus norvegicus [8]): >2.5 h
8.10 | CCCCc1nn(-c2c(Cl)cccc2Cl)c(C(=O)OCC)c1Cc1ccc(-c2ccccc2-c2nnn[nH]2)cc1 | –
8.17 | CCCCc1nn(-c2ccc(Cl)cc2Cl)c(C(=O)OCC)c1Cc1ccc(-c2ccccc2-c2nnn[nH]2)cc1 | –
8.43 | O=C(O)c1c(Cc2ccc(-c3ccccc3-c3nn[nH]n3)cc2)c(CC2CC2)nn1-c1c(Cl)cccc1Cl | –
8.49 | CCCCc1nn(-c2cc(Cl)ccc2Cl)c(C(=O)O)c1Cc1ccc(-c2ccccc2-c2nnn[nH]2)cc1 | –
8.60 | CCCCc1nn(-c2ccc(OC)cc2[N+](=O)[O-])c(C(=O)O)c1Cc1ccc(-c2ccccc2-c2nnn[nH]2)cc1 | –
8.77 | CCCCc1nn(-c2ccccc2[N+](=O)[O-])c(C(=O)O)c1Cc1ccc(-c2ccccc2-c2nnn[nH]2)cc1 | –
8.89 | CCCCc1nn(-c2ccc(Cl)cc2)c(C(=O)O)c1Cc1ccc(-c2ccccc2-c2nn[nH]n2)cc1 | –
9.10 | CCCCc1nn(-c2ccc(OC)cc2)c(C(=O)O)c1Cc1ccc(-c2ccccc2-c2nn[nH]n2)cc1 | –
9.11 | CCCCc1nn(-c2cccc(Cl)c2Cl)c(C(=O)O)c1Cc1ccc(-c2ccccc2-c2nnn[nH]2)cc1 | –
9.19 | CCCCc1nn(-c2ccccc2-c2ccccc2)c(C(=O)O)c1Cc1ccc(-c2ccccc2-c2nnn[nH]2)cc1 | –
9.28 | CCCCc1nn(CC(F)(F)F)c(C(=O)O)c1Cc1ccc(-c2ccccc2-c2nn[nH]n2)cc1 | –
9.30 | CCCCc1nn(-c2c(Cl)cc(Cl)cc2Cl)c(C(=O)O)c1Cc1ccc(-c2ccccc2-c2nnn[nH]2)cc1 | –
9.46 | CCCCc1nn(-c2ccccc2Cl)c(C(=O)O)c1Cc1ccc(-c2ccccc2-c2nn[nH]n2)cc1 | inhibition in vivo at 0.3 mg/kg (Rattus norvegicus [2]): 73%; inhibition in vivo at 1 mg/kg (Rattus norvegicus [5]): 64%; Duration (Rattus norvegicus [6]): ~3.8 h; inhibition in vivo at 1 mg/kg (Rattus norvegicus [7]): 93%; Duration (Rattus norvegicus [8]): >3 h; Duration (Rattus norvegicus [9]): >6 h
9.62 | CCCCc1nn(CCc2ccccc2)c(C(=O)O)c1Cc1ccc(-c2ccccc2-c2nn[nH]n2)cc1 | inhibition in vivo at 1 mg/kg (Rattus norvegicus [7]): 95%; Duration (Rattus norvegicus [9]): >24 h
9.74 | CCCCc1nn(-c2c(Cl)cccc2Cl)c(C(=O)O)c1Cc1ccc(-c2ccccc2-c2nn[nH]n2)cc1 | inhibition in vivo at 1 mg/kg (Rattus norvegicus [5]): 79%; inhibition in vivo at 0.1 mg/kg (Rattus norvegicus [10]): 80%; Duration (Rattus norvegicus [11]): >4.5 h; Duration (Rattus norvegicus [8]): >4.5 h
